Assay outcomes deposited in PubChem by The Scripps Research Institute Molecular Screening Center.
Hits are enriched below; roughly 4.7% of the tested compounds scored in any of these assays.
MC4R antag cAMP – human MC4R antagonism in cAMP assay | P32245 | MC4R-expressing cells, MTII-stimulated cAMP, LANCE TR-FRET | inhibition, % at 6.5 µM | hit rate 0.48% among 360,000;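 active = inhibition above its plate's cutoff, the mean of tested wells on that plate plus 3 SD, cut at about 29% in these data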
Target sequence (P32245 whole entry, looked up): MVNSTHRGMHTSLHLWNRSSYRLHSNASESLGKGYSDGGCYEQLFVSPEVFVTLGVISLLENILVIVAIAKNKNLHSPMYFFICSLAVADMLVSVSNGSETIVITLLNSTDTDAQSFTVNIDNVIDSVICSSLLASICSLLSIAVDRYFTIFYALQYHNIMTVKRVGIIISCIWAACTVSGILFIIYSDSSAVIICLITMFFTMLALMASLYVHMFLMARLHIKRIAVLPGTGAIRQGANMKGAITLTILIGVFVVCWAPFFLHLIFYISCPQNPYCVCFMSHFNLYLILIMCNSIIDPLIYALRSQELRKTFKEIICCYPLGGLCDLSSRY
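Material: human MC4R-expressing U2OS cells. Probe or stimulus: Melanotan II challenge. Dosing: 6.5 µM single dose. Times: 30-min compound, 1-h challenge, 1-h detection, room temperature. Technique: TR-FRET with Eu-cAMP and labeled anti-cAMP, 671 nm. Replication: singlicate.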
MC4R ag barr – human MC4R agonism via beta-arrestin; P32245; U2OS MC4R beta-arrestin complementation, luminescence; percent of melanotan II response, DMSO zero; activation, % at 8.9 µM; hit rate 0.98% among 360,000; AID 540308;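 active = activation above a per-plate cutoff, the mean activation of sample wells on that plate plus 3 SD, cut at about 8% in these data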
m5-HT2A agonist – activates the mouse 5-HT2A serotonin receptor | P35363 | CHO-K1 mHTR2A beta-arrestin complementation, luminescence; percent of 30 µM serotonin response | activation, % at 7.6 µM | hit rate 0.66% among 360,000;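 active = activation above a run cutoff, the mean activation of all tested compounds plus 3 SD, cut at about 14% in these data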
GAA850 FXN act – activators of GAA850 frataxin (FXN) promoter | HEK293 lucGAA850 FXN promoter luciferase reporter, 24 h; percent of 10 µM SAHA response | activation, % at 6 µM | hit rate 0.56% among 360,000 | AID 540364;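 active = activation above the average of all compounds screened plus 3 SD, cutoff fixed separately per campaign, cut at about 7.5% in these data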
AHR act – activators of human aryl hydrocarbon receptor | activation, % at 5 µM | P35869 | hit rate 2.5% among 320,000 | AHR-responsive luciferase reporter cells, luminescence | AID 2796; in the data active = activation above about 47%
Numbers stand for hits; i = inactive; nt = no result shown.

SMILES	MC4R antag cAMP	MC4R ag barr	m5-HT2A agonist	GAA850 FXN act	AHR act
Cc1nc2ccccc2n1CCN1CCOCC1	i	i	i	i	72.5
Cc1cc(-c2nc3cccnc3s2)ccc1NS(=O)(=O)c1cccs1	i	i	i	i	70
COC(=O)[C@]12CCCCC=C1N(CCc1ccc(OC)c(OC)c1)C(=O)[C@H](CC(=O)NCCc1ccccc1OC)C2	nt	nt	i	nt	nt
Cc1ccc(NC(=O)C2(C)CCN2CCc2ccccc2)cc1 (centres undefined)	i	i	i	i	nt
CC(C)(C)OC(=O)NCCCC1=CC2=CC(=O)C(C)(OC(=O)C3CCCC3)C(=O)C2=CO1 (centres undefined)	nt	nt	nt	nt	i
CC(C)=CCOc1c2ccoc2cc2oc(=O)ccc12	i	i	i	i	51
CCCSc1nc2c([nH]1)c(=O)n(C)c(=S)n2C	i	i	i	i	nt
Cc1cccc(N2Cc3ccc(Br)cc3C2)c1	i	i	i	i	48
O=C1N=c2ccc(Br)cc2=C1c1sc(=O)[nH]c1O	nt	nt	nt	nt	63.9
COc1ccc(CCNC(=O)CCCn2c(=S)[nH]c3ccsc3c2=O)cc1OC	i	i	i	i	nt
CNC[C@@H]1OCc2ccccc2-c2ccccc2C(=O)N([C@H](C)CO)C[C@@H]1C	i	i	i	i	nt
COC(=O)c1cc(S(=O)(=O)N2CCN(c3cccc(Cl)c3)CC2)c[nH]1	i	9.1	i	i	i
COC(=O)c1[nH]c2ccc(C)cc2c1NC(=O)Oc1ccccc1	i	i	i	i	54
CCN1CCn2c3c(c4cccc(C)c42)CCCC31 (centres undefined)	i	i	i	i	61
Cc1cccnc1Nc1nc(-c2ccccn2)cs1	i	i	i	i	i
COc1cccc(N=Nc2ccc3ccccc3c2O)c1	i	i	i	i	78.0
COCCN(CC(=O)Nc1cccc(C)c1C)C(=O)C1(c2ccc(Cl)cc2)CCC1	i	i	i	i	i
COc1cc(C(=O)NC(c2ccccc2)c2ccccc2)cc(OC)c1OC	i	9.4	i	i	i
Cc1nc(C(F)(F)F)nc(Nc2ccc(Br)cc2)c1C#N	i	i	i	i	51.4
Cn1cccc1/C=N\NC(=O)C1COc2ccc(C(C)(C)C)cc2O1 (centres undefined)	i	i	i	i	i
C[C@@H]1CN([C@H](C)CO)C(=O)c2cc(NS(=O)(=O)c3cn(C)cn3)ccc2O[C@H]1CN(C)C(=O)Nc1ccccc1	i	i	i	i	i
CNC(=O)c1ccc(NC(=O)c2ccccc2OCc2c(C)noc2C)cc1	i	i	i	i	nt
Cc1ccc(CNC(=O)C2CCCN(c3cnccn3)C2)cc1 (centres undefined)	i	i	i	i	58
COC(=O)c1ccccc1NC(=O)COC(=O)Cc1ccc(S(=O)(=O)N2CCOCC2)s1	i	i	i	i	nt
CN1c2ccccc2C(O)=C(C(=S)Nc2ccc(F)c(Cl)c2)S1(=O)=O	i	i	i	i	52
SMILES	MC4R antag cAMP	MC4R ag barr	m5-HT2A agonist	GAA850 FXN act	AHR act
O=C1C2C3C=CC(O3)C2C(=O)N1Nc1ccccc1 (centres undefined)	i	i	i	i	nt
Cn1c(SCC(=O)NC(=O)Cc2ccccc2)nnc1-c1ccc(F)cc1	i	i	i	i	i
CCN1Cc2c(/C=C/c3ccccc3)nc3ccc(OC)cc3c2N(c2cccc(Cl)c2)C1	i	i	i	i	65
CCCOc1ccc(/C=C/C(=O)Nc2ccc([N+](=O)[O-])cc2C)cc1	i	i	i	i	i
CCOc1ccc(OCCSc2ccc(S(=O)(=O)N3CCN(C)CC3)cn2)cc1	i	i	i	i	i
Cc1cc(OC(=O)Nc2ccccc2)ccc1Cl	i	i	i	i	nt
Cc1ccc(S(=O)(=O)NN(Cc2ccccc2)Cc2ccccc2)cc1	i	8.8	i	i	nt
O=C1C2C3C=CC(C3)C2C(=O)N1/N=C/c1cn(Cc2ccccc2)c2ccccc12 (centres undefined)	i	i	i	i	i
CCOc1cccc(-c2nc(C(N)=O)c3[nH]c(=O)n(-c4cccc(Cl)c4)c3n2)c1O	i	i	i	i	i
COc1ccccc1Nc1ncccc1[N+](=O)[O-]	i	i	i	i	53
CN(CCc1ccccc1)C(=O)c1ccc(NC(=O)Cc2ccc(NC(=O)C3CCCN(S(=O)(=O)c4cccc([N+](=O)[O-])c4)C3)cc2)cc1 (centres undefined)	i	i	i	i	nt
CCCN(CC(=O)Nc1ccccc1OC)C(=O)c1ccc(S(=O)(=O)Nc2ccccc2)cc1	i	i	i	i	i
O=C(Nc1nccs1)c1cc(N2CCOCC2)nc2ccccc12	i	i	i	i	76
CC(C)NC(=S)N/N=C/c1c[nH]c2ccccc12	i	i	i	i	129
CCSc1nnc(Nc2ccc(C)cc2)s1	i	i	i	i	i
Cc1[nH]nc(-c2cccnc2)c1N=NN(C)C	i	i	i	i	nt
Cc1cccc(-n2ncc3c2CCCC3NC(=O)CCN2CCCCO2)c1C (centres undefined)	i	i	i	i	i
CCn1cc(C(=O)OCC(=O)c2cc(C)n(-c3cccc(C(F)(F)F)c3)c2C)c(=O)c2ccc(C)nc21	i	i	i	i	i
O=C(CSc1nnc(-c2ccc3c(c2)OCO3)o1)Nc1ncc(Cl)cc1Cl	i	i	i	i	132.9
COc1ccccc1C(=O)NC(C)c1ccc(-n2ccnc2)cc1 (centres undefined)	i	i	i	i	60.3
C=CCn1cc(/C=N/Nc2nc3ccccc3[nH]2)c2ccccc21	i	i	i	i	146
O=S(=O)(Nc1ccc(-c2nc3cccnc3s2)cc1)c1ccccc1F	i	i	i	i	56
CCC1Nc2ncnc(N3CCOCC3)c2N(Cc2ccc(Cl)cc2)C1=O (centres undefined)	i	i	i	i	i
COC(=O)c1[nH]c2ccc(C)cc2c1NC(=O)CN1CCCc2ccccc21	i	i	i	i	57
CCN(CC)C(=O)/C(=C/c1cn(S(=O)(=O)N(C)C)c2ccccc12)NC(=O)c1ccc(OC)cc1	i	i	i	i	i
SMILES	MC4R antag cAMP	MC4R ag barr	m5-HT2A agonist	GAA850 FXN act	AHR act
Cc1ccccc1CCNC(=O)C1CCCN(c2cnccn2)C1 (centres undefined)	i	i	i	i	48
CCC1=[N+](CC(=O)c2ccc(Br)cc2)CCn2c(C)ccc21	i	i	i	i	73
CN(C)c1c2ccccc2nc2c(F)c(F)c(F)c(F)c12	i	i	i	i	i
Cc1ccc(CSc2nc(N)cc(=O)[nH]2)cc1	i	i	i	i	i
O=C(O)CSc1cc(NS(=O)(=O)c2ccc(Br)cc2)c2ccccc2c1O	i	i	i	i	48.8
COc1cc(/C=N/Nc2snc(SC)c2C#N)ccc1O	i	i	i	i	73.1
CC(C)Cn1c(N)c(C(=O)COC(=O)c2c(O)c(Cl)cc(Cl)c2Cl)c(=O)n(C)c1=O	i	i	i	i	i
CC(=O)Nc1cccc(NC(=O)c2ccc(C)c([N+](=O)[O-])c2)c1	i	i	i	i	i
Cn1c(=O)c2c(nc(Cc3ccc(N)cc3)n2C)n(C)c1=O	i	i	i	i	i
COc1ccc(C)cc1-n1c(SCC(=O)NCC2CCCO2)nc2c([nH]c3ccccc32)c1=O (centres undefined)	i	i	i	i	67
C/C(=N/Nc1ccnc2cc(Cl)ccc12)c1ccc(N)cc1	i	i	i	i	57
O=C1Nc2ccccc2-n2nnnc2C1N1CCN(CCN2CCOCC2)CC1 (centres undefined)	nt	nt	i	nt	nt
